Shown are actives, neighbours in structure and some others; about 3.1% of the full set was active somewhere.
SENP7 block: inhibitors of human SENP7 protease | Q9BQF6 | recombinant SENP7, Z-RLRGG-aminoluciferin luminescence, 40 min | inhibition, % at 5 µM | 330,000 tested, 1.5% active;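 active means inhibition above about 50% at the single test dose, limit read from the data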
Apaf-1 inh: human Apaf-1 inhibition; O14727; reconstituted apoptosome caspase-3 activity, DEVD-Rh110 fluorescence; inhibition, % at 20 µM; 330,000 tested, 0.71% active; AID 489030; active means inhibition of at least 40% at 20 µM
Target sequence (O14727 whole entry, looked up): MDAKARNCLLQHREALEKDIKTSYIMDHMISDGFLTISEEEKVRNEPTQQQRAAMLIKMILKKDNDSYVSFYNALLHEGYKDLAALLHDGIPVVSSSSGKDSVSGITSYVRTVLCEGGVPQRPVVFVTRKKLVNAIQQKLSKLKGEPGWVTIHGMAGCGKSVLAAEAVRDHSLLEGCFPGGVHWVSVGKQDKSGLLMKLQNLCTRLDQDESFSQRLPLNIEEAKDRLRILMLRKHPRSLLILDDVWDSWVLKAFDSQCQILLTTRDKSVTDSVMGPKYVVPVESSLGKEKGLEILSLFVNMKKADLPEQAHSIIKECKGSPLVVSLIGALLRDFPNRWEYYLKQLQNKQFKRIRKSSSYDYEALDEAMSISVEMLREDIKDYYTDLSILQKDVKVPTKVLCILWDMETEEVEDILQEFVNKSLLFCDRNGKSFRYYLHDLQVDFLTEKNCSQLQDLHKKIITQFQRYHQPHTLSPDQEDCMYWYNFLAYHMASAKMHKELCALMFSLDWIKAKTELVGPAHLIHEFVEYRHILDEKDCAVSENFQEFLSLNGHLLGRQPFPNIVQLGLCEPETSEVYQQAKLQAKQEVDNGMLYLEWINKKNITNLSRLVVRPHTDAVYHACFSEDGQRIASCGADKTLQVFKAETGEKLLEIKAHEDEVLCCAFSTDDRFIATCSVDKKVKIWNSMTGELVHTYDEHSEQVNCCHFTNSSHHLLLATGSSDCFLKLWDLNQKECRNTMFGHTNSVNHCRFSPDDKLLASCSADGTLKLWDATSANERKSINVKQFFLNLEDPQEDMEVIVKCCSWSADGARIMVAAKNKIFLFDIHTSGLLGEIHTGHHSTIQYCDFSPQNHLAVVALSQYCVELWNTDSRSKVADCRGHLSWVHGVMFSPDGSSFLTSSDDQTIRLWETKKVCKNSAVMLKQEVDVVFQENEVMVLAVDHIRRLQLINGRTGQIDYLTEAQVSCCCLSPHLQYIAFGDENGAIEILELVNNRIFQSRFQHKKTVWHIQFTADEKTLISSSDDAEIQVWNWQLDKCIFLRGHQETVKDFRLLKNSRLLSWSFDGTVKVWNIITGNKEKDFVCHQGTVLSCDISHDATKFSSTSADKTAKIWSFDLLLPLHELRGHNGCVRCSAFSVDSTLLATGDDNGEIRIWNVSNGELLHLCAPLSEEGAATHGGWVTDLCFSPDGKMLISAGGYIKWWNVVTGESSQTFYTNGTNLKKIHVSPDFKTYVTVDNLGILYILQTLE
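Material: reconstituted apoptosome with Apaf-1, cytochrome c, caspase-9, procaspase-3, dATP. Technique: Rh110 fluorescence intensity. Buffer or medium: pH 7.5 Hepes buffer with CHAPS, BSA, DTT. Times: 30 min plus 50 min, RT.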
SENP8 block-1: SENP8 protease inhibition | inhibition, % at 10 µM | AID 2540 | 330,000 tested, 1.2% active | Q96LD8 | purified SENP8, Z-RLRGG-aminoluciferin cleavage, luminescence; in the data active means inhibition above about 50%
SENP8 block-2: SENP8 (human) protease inhibition | Q96LD8 | recombinant SENP8, Nedd8 substrate fluorescence | inhibition, % at 20 µM | 360,000 tested, 0.64% active | AID 602440; in the data active means inhibition mostly above about 40%, no sharp cut-off; inactive means mostly below about 27%
SENP6 inh: SENP6 protease inhibition. Q9GZR1. Recombinant SENP6 catalytic domain, aminoluciferin luminescence. inhibition, % at 10 µM. 330,000 tested, 1.8% active;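 active means inhibition above about 50% at the single tested dose, limit read from the data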
UBC13 inh: human UBC13 polyubiquitination inhibition; P61088; UBC13 polyubiquitin chain formation, TR-FRET; inhibition, % at 20 µM; 330,000 tested, 0.47% active; AID 485273; in the data active means inhibition above about 45%, passing the limit was not always enough
SENP8 conf: confirmation of human SENP8 protease inhibitors; shares compounds with SENP7 block; Recombinant SENP8, Z-RLRGG-aminoluciferin luminescence, 60 min; inhibition, % at 12.5 µM; 6,200 tested, 40% active; AID 488912;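 active means mean inhibition across replicates above about 50%, limit read from the data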
SENP6 confirm: human SENP6 inhibition, confirmed. shares compounds with SENP7 block. inhibition, % at 12.5 µM. 6,200 tested, 58% active. recombinant SENP6, Z-RLRGG-aminoluciferin luminescence
SENP7 conf: confirmation of human SENP7 protease inhibitors; AID 488917; 6,200 tested, 69% active; shares compounds with SENP7 block; inhibition, % at 12.5 µM; recombinant SENP7, Z-RLRGG-aminoluciferin luminescence, 40 min
Casp3 SENP sel: caspase-3 inhibition (SENP selectivity assay); purified caspase-3, Z-DEVD-aminoluciferin luminescence, 60 min; 6,200 tested, 60% active; inhibition, % at 12.5 µM; shares compounds with SENP7 block;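 active means mean inhibition above about 50%, limit read from the data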
Luc interf: luminescence interference (SENP counter-screen) | shares compounds with SENP7 block | inhibition, % at 12.5 µM | Pre-incubated SENP8/Z-RLRGG-aminoluciferin, luciferase luminescence interference | 6,200 tested, 39% active | AID 488919;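 active means mean inhibition above about 50% when retested at one dose, limit read from the data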
Apaf-1 inh conf: confirmation of Apaf-1 inhibitors | AID 504614 | reconstituted apoptosome, caspase-3 DEVD-Rh110 fluorescence | shares compounds with Apaf-1 inh | inhibition, % at 20 µM | 1,800 tested, 25% active;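 active means mean inhibition of at least 40% at 20 µM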
Rh110 quench: interferes with Rh110 fluorescence, flagging false Apaf-1 inhibitors; shares compounds with Apaf-1 inh; Rh110 fluorescence interference, quenched caspase reaction; activation (fluorescence interference), % at 20 µM; 1,800 tested, under 10 active;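 active means signal rise of 40% or more at 20 µM, treated as a fluorescence artifact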
Fluor interf inh: counter-screen for Apaf-1 inhibitors: fluorescence interference, dose response | shares compounds with Apaf-1 inh | fluorescence interference counterscreen, Apaf-1 assay format | IC50, µM | 460 tested, under 10 active | AID 588538; call rule not given here
Large screens that a line does not name were inactive (follow-up assays come after a bar, where shown).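 How the source made its calls, unless noted: active means mean inhibition above about 50% in the one-dose retest (limit read from the data); inactive means the rest.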

CC(=O)Nc1ccc(-c2ccnc3c2CC(C(=O)Nc2cccc(C(C)=O)c2)O3)cc1 (stereo not drawn)	none (no result: SENP7 block, Apaf-1 inh, SENP8 block-1, SENP6 inh, UBC13 inh)
CCN(c1ccccc1)c1cc2ccccc2c(=O)[nH]1	SENP7 block 86, Apaf-1 inh 96, SENP8 block-1 92, SENP6 inh 88 | SENP8 conf inactive | SENP6 confirm 61 | SENP7 conf inactive | Casp3 SENP sel inactive | Luc interf inactive | Apaf-1 inh conf 59 | Rh110 quench inactive | Fluor interf inh inactive
COc1ccc(Cl)cc1CC1(C)C(=O)Nc2ccc(S(=O)(=O)NC3CCCCC3)cc21 (stereo not drawn)	none (no result: SENP7 block, Apaf-1 inh, SENP8 block-1, SENP6 inh, UBC13 inh)
S=C(Nc1cccnc1)Nc1cccc2cnccc12	SENP7 block 85, Apaf-1 inh 86, SENP8 block-1 92, SENP6 inh 95 | SENP8 conf inactive | SENP6 confirm inactive | SENP7 conf inactive | Casp3 SENP sel inactive | Luc interf inactive | Apaf-1 inh conf inactive | Rh110 quench inactive
COCCNC(=O)C1(C)CCN(C(=O)c2ccc(OC)c(F)c2)C1 (stereo not drawn)	none (no result: SENP7 block, Apaf-1 inh, SENP8 block-1, SENP6 inh, UBC13 inh)
CCN(CC)S(=O)(=O)c1ccc(C)c(NC(=O)/C=C/c2cccs2)c1	none
COCCn1c(N)c(C(=O)OCc2ccccc2)c2nc3ccccc3nc21	Apaf-1 inh 94, SENP8 block-1 61, SENP6 inh 73 | SENP8 conf inactive | SENP6 confirm inactive | SENP7 conf inactive | Casp3 SENP sel inactive | Luc interf inactive | Apaf-1 inh conf inactive | Rh110 quench inactive
CCC(C)n1c(NC(=O)c2ccccc2)c(C#N)c2nc3ccccc3nc21 (stereo not drawn)	Apaf-1 inh 93, SENP8 block-1 66, SENP6 inh 90 | SENP8 conf inactive | SENP6 confirm 69 | SENP7 conf inactive | Casp3 SENP sel inactive | Luc interf inactive | Apaf-1 inh conf inactive | Rh110 quench inactive
Cc1ccc2c(c1)c(=O)c1c3n2CCN(C(=O)CCl)C3CC1 (stereo not drawn)	Apaf-1 inh 64, SENP6 inh 50 | SENP8 conf inactive | SENP6 confirm 60 | SENP7 conf inactive | Casp3 SENP sel inactive | Luc interf inactive | Apaf-1 inh conf inactive | Rh110 quench inactive
CCN(CC(=O)Nc1ccc2c(c1)OCCO2)C(=O)C1CC(=O)N(c2ccc(OC)cc2OC)C1 (stereo not drawn)	none
O=C1C=C(Nc2ccccc2O)c2ccccc2C1=O	Apaf-1 inh 96, SENP8 block-1 77, SENP6 inh 88 | SENP8 conf inactive | SENP6 confirm 86 | SENP7 conf 67 | Casp3 SENP sel inactive | Luc interf inactive | Apaf-1 inh conf 93 | Rh110 quench inactive | Fluor interf inh inactive
Cc1ccc(S(=O)(=O)N2C3CCCCC3O[C@H]2CC(=O)c2cccs2)cc1 (stereo partly drawn)	none (no result: SENP7 block, Apaf-1 inh, SENP8 block-1, SENP6 inh, UBC13 inh)
Oc1ccc(C=Nc2cccc3ccccc23)c(O)c1	Apaf-1 inh 81, SENP6 inh 70 | SENP8 conf inactive | SENP6 confirm inactive | SENP7 conf inactive | Casp3 SENP sel inactive | Luc interf inactive | Apaf-1 inh conf inactive | Rh110 quench inactive
CC(=O)c1cccc(-c2ccc3c(=O)[nH]c(Nc4ccccc4)cc3c2)c1	SENP7 block 95, Apaf-1 inh 96, SENP8 block-1 97, SENP6 inh 99 | SENP8 conf 95 | SENP6 confirm 97 | SENP7 conf 95 | Casp3 SENP sel 97 | Luc interf inactive | Apaf-1 inh conf 88 | Rh110 quench inactive
Nc1nc2ccc(C(=O)Nc3ccc(N4CCOCC4)cc3)cc2s1	none
COc1cc(NC(=O)Cc2ccccc2)nc(OC)n1	none
COc1ccc(C(=O)Nc2nc3c(s2)Cc2cc(OC)ccc2-3)cc1	SENP7 block 93, Apaf-1 inh 97, SENP8 block-1 90, SENP6 inh 82 | SENP8 conf inactive | SENP6 confirm 68 | SENP7 conf 50 | Casp3 SENP sel inactive | Luc interf inactive | Apaf-1 inh conf 59 | Rh110 quench inactive | Fluor interf inh inactive
CCOc1cc(/C=C2/C(=O)N(c3ccccc3)N=C2C)ccc1OC(=O)c1ccco1	SENP7 block 68, Apaf-1 inh 97, SENP8 block-2 66 | SENP8 conf inactive | SENP6 confirm inactive | SENP7 conf inactive | Casp3 SENP sel inactive | Luc interf inactive | Apaf-1 inh conf inactive | Rh110 quench inactive
CO[C@@H]1CN(C)C(=O)c2cc(NC(=O)NC3CCCCC3)ccc2OC[C@@H](C)N(CC2CCOCC2)C[C@@H]1C	none (no result: SENP7 block, Apaf-1 inh, SENP8 block-1, SENP6 inh, UBC13 inh)
CC(O)[C@H]1CN=C(N)N1CCc1cc(C(F)(F)F)cc(C(F)(F)F)c1 (stereo partly drawn)	none
S=C(Nc1ccc(Cl)cc1)Nc1cccc2cnccc12	SENP7 block 62, Apaf-1 inh 83, SENP8 block-1 85, SENP6 inh 92 | SENP8 conf inactive | SENP6 confirm 56 | SENP7 conf inactive | Casp3 SENP sel inactive | Luc interf inactive | Apaf-1 inh conf inactive | Rh110 quench inactive
COc1ccc(CCn2c(N)c(C#N)c3nc4ccccc4nc32)cc1OC	Apaf-1 inh 60, SENP8 block-1 54, SENP6 inh 62 | SENP8 conf inactive | SENP6 confirm inactive | SENP7 conf inactive | Casp3 SENP sel inactive | Luc interf inactive | Apaf-1 inh conf inactive | Rh110 quench inactive
Cc1nc(C(F)(F)F)ccc1C(=O)N1CCC1(C)C(=O)NS(C)(=O)=O (stereo not drawn)	none (no result: SENP7 block, Apaf-1 inh, SENP8 block-1, SENP6 inh, UBC13 inh)
Cc1ccc(/C=C2\SC(=S)N(CCC(=O)NNC(=O)c3ccccc3O)C2=O)cc1	none
CCOC(=O)Nc1ccc(NCc2ccc(F)cc2)nc1N	Apaf-1 inh 96, SENP8 block-1 58, SENP6 inh 68 | SENP8 conf inactive | SENP6 confirm inactive | SENP7 conf inactive | Casp3 SENP sel inactive | Luc interf inactive | Apaf-1 inh conf 53 | Rh110 quench inactive | Fluor interf inh inactive
O=C(CCOc1ccccc1)Nc1ccccc1[N+](=O)[O-]	none
